The array DNA melting data of Ke et al. (doi:10.1101/2024.01.08.574731)

Key:
[1] = folding enthalpy; higher = less favourable; fluorescence melt of hairpins on a sequencing array, two-state fit; settings: sodium 0.088 M
Outline: (§1)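 To match UV melts, fitted temperatures were raised by 9.35 °C. These fits were bootstrapped two-state models that gave melting temperature and folding enthalpy, combined by inverse variance over four replicates. The input was normalised Cy3 fluorescence of library hairpins with annealed Cy3 and quencher oligos on a sequenced MiSeq flow cell, imaged in 50 mM Na-HEPES pH 8.0, 25 mM NaCl in 2.5 °C steps up to 60 °C.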

[2] = melting temperature; fluorescence melt of hairpins on a sequencing array, two-state fit, raised by 9.35 °C to match UV melts; settings: sodium 0.088 M
Outline: as §1

GTTTTTCGAAAGAAAAC (((.(((....))))))
folding enthalpy [1]: -21.4 kcal/mol
Tm [2]: 35.8 °C

GTTTTTGGAAACAAAAAC (((((((....)))))))
folding enthalpy [1]: -41.9 kcal/mol
Tm [2]: 51.5 °C

GTTTTTGGAAACAAAGAC ((.((((....)))).))
folding enthalpy [1]: -24.5 kcal/mol
Tm [2]: 34 °C

TAACGGAAACGTTA (((((....)))))
folding enthalpy [1]: -18.4 kcal/mol
Tm [2]: 41.3 °C

TACAGGAAACTGTA (((((....)))))
folding enthalpy [1]: -14.5 kcal/mol
Tm [2]: 37.7 °C

TACCAGAAATGGTA (((((....)))))
folding enthalpy [1]: -13.3 kcal/mol
Tm [2]: 37.5 °C

TACCGGAAACGGTA (((((....)))))
folding enthalpy [1]: -16 kcal/mol
Tm [2]: 50.2 °C

TACGTGAAAACGTA (((((....)))))
folding enthalpy [1]: -16.8 kcal/mol
Tm [2]: 43.5 °C

TAGTGGAAACACTA (((((....)))))
folding enthalpy [1]: -14.9 kcal/mol
Tm [2]: 40.9 °C

TATCCGAAAGGATA (((((....)))))
folding enthalpy [1]: -16.6 kcal/mol
Tm [2]: 56.5 °C

TCTACGAAAGTAGA (((((....)))))
folding enthalpy [1]: -16.4 kcal/mol
Tm [2]: 47.8 °C

TCTGTGAAAACAGA (((((....)))))
folding enthalpy [1]: -17.6 kcal/mol
Tm [2]: 42.4 °C

TGAACGAAAGTTCA (((((....)))))
folding enthalpy [1]: -20.6 kcal/mol
Tm [2]: 53.3 °C

TGAAGGAAACTTCA (((((....)))))
folding enthalpy [1]: -13.9 kcal/mol
Tm [2]: 31.8 °C

TGAATGAAAATTCA (((((....)))))
folding enthalpy [1]: -9.75 kcal/mol
Tm [2]: 30.4 °C

TGACGGAAACGTCA (((((....)))))
folding enthalpy [1]: -23.7 kcal/mol
Tm [2]: 52.5 °C

TGAGAGAAATCTCA (((((....)))))
folding enthalpy [1]: -9.57 kcal/mol
Tm [2]: 28.2 °C

TGAGGGAAACCTCA (((((....)))))
folding enthalpy [1]: -20.9 kcal/mol
Tm [2]: 42.2 °C

TGATGGAAACATCA (((((....)))))
folding enthalpy [1]: -22 kcal/mol
Tm [2]: 41.3 °C

TGCCTGAAAAGGCA (((((....)))))
folding enthalpy [1]: -17.5 kcal/mol
Tm [2]: 59.1 °C

TGGTCGAAAGACCA (((((....)))))
folding enthalpy [1]: -19.1 kcal/mol
Tm [2]: 66.8 °C

TGGTGGAAACACCA (((((....)))))
folding enthalpy [1]: -22.2 kcal/mol
Tm [2]: 52.4 °C

TGTCGGAAACGACA (((((....)))))
folding enthalpy [1]: -16.3 kcal/mol
Tm [2]: 60 °C

TTCAGGAAACTGAA (((((....)))))
folding enthalpy [1]: -13.5 kcal/mol
Tm [2]: 35.7 °C

TTGACGAAAGTCAA (((((....)))))
folding enthalpy [1]: -21.4 kcal/mol
Tm [2]: 54.1 °C

TTTGTGAAAACAAA (((((....)))))
folding enthalpy [1]: -12.6 kcal/mol
Tm [2]: 35.6 °C
